Source: ChEMBL document CHEMBL1152810, “Microwave synthesis and evaluation of phenacylhomoserine lactones as anticancer compounds that minimally activate quorum sensing pathways in Pseudomonas aeruginosa” (J Med Chem, 2009)
pIC50: −log10 of the molar value.

Columns and labels:
Pseudomonas aeruginosa [1] = assay: Toxicity assessed as activation of quorum sensing signalling in Pseudomonas aeruginosa MW1 carrying (lasI-,rhlI-) pUM15 containing rsa::gfp fusion gene at 33 uM by LasR-dependent green fluorescence protein reporter assay; format: organism-based; conditions: in vivo
NCI-H630 [2] = assay: Cytotoxicity against human NCI-H630 cells after 5 days by SRB assay; format: functional, cell-based; conditions: NCI-H630, 120 h
How it was run: (§1)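 Cells grown in phenol-red-free RPMI-1640 with 10% dialyzed FBS and no antibiotics, at 37 °C and 5% CO₂. H630-1 was kept in 1 µM 5-FU until 1 week before use. Compounds were dried from EtOH (10× final) into wells, in duplicate or quadruplicate. Seeding per well: H630 2×10³, H630-1 4×10³, PC3 2×10³. After 5 days, cells were TCA-fixed, stained with 0.4% SRB, dye dissolved in Tris, OD570 read.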

NCI-H630 [3] = assay: Cytotoxicity against 5FU-resistant human NCI-H630 cells after 5 days by SRB assay; format: functional, cell-based; conditions: NCI-H630, 120 h; how it was run: as §1
PC-3 = assay: Cytotoxicity against human PC3 cells after 5 days by SRB assay; format: functional, cell-based; conditions: PC-3, 120 h; how it was run: as §1
Pseudomonas aeruginosa [4] = assay: Toxicity assessed as activation of quorum sensing signalling in Pseudomonas aeruginosa MW1 carrying (lasI-,rhlI-) pUM15 containing rsa::gfp fusion gene at 0.3 uM by LasR-dependent green fluorescence protein reporter assay; format: organism-based; conditions: in vivo

SMILES | Activity (Pseudomonas aeruginosa [1]) | pIC50 (NCI-H630 [2]) | pIC50 (NCI-H630 [3]) | pIC50 (PC-3) | Activity (Pseudomonas aeruginosa [4])
O=C(CCCCCCCCCc1ccccc1)CC(=O)N[C@H]1CCOC1=O | Non-toxic | 4.80 | 4.89 | 5.40 | –
O=C(CCCCCCCc1ccccc1)CC(=O)N[C@H]1CCOC1=O | – | 4.38 | 5.00 | 5.70 | –
O=C(CCCCCCCCCCCc1ccccc1)CC(=O)N[C@H]1CCOC1=O | Non-toxic | 4.48 | 4.57 | 5.40 | –
O=C(CCCCCc1ccccc1)CC(=O)N[C@H]1CCOC1=O | – | 4.36 | 4.62 | 5.05 | –
O=C(CCCCCCc1ccccc1)CC(=O)N[C@H]1CCOC1=O | – | 4.19 | 4.57 | 5.05 | –
O=C(CCCCCCCCCCc1ccccc1)N[C@H]1CCOC1=O | – | 4.15 | 4.18 | 4.18 | –
O=C(CCCc1ccccc1)N[C@H]1CCOC1=O | – | < 4.00 | < 4.00 | < 4.00 | –
O=C(CCCCCCCc1ccccc1)N[C@H]1CCOC1=O | – | < 4.00 | < 4.00 | 4.07 | –
O=C(CCCCCCCCc1ccccc1)N[C@H]1CCOC1=O | – | < 4.00 | < 4.00 | 4.17 | –
O=C(CCCCCCCCCCc1ccccc1)CC(=O)N[C@H]1CCOC1=O | Non-toxic | 4.64 | 4.85 | 5.70 | –
O=C(CCCCc1ccccc1)CC(=O)N[C@H]1CCOC1=O | – | < 4.00 | 4.10 | 4.08 | –
O=C(CC(=O)c1ccccc1)N[C@H]1CCOC1=O | – | < 4.00 | < 4.00 | < 4.00 | –
O=C(Cc1ccccc1)N[C@H]1CCOC1=O | – | < 4.00 | < 4.00 | < 4.00 | –
O=C(CC(=O)N[C@H]1CCOC1=O)Cc1ccccc1 | – | < 4.00 | < 4.00 | < 4.00 | –
O=C(CCCCCc1ccccc1)N[C@H]1CCOC1=O | – | < 4.00 | < 4.00 | < 4.00 | –
O=C(CCCc1ccccc1)CC(=O)N[C@H]1CCOC1=O | – | < 4.00 | < 4.00 | < 4.00 | –
O=C(CCCCCCc1ccccc1)N[C@H]1CCOC1=O | – | < 4.00 | < 4.00 | < 4.00 | –
O=C(CCCCCCCCCc1ccccc1)CC(=O)N[C@@H]1CCOC1=O | – | < 4.00 | < 4.00 | < 4.00 | –
O=C(CCc1ccccc1)N[C@H]1CCOC1=O | – | < 4.00 | < 4.00 | < 4.00 | –
O=C(CCCCCCCCc1ccccc1)CC(=O)N[C@H]1CCOC1=O | – | 4.96 | 5.00 | 5.40 | –
O=C(CCCCCCCCCCCc1ccccc1)N[C@H]1CCOC1=O | – | < 4.00 | < 4.00 | < 4.00 | –
O=C(CCCCCCCCCc1ccccc1)N[C@H]1CCOC1=O | – | < 4.00 | < 4.00 | 4.12 | –
O=C(CCCCc1ccccc1)N[C@H]1CCOC1=O | – | < 4.00 | < 4.00 | < 4.00 | –
O=C(CCc1ccccc1)CC(=O)N[C@H]1CCOC1=O | – | < 4.00 | < 4.00 | < 4.00 | –
CCCCCCCCCC(=O)CC(=O)N[C@H]1CCOC1=O | – | 4.47 | 4.92 | 5.30 | Toxic
